Sampled rows, rich in hits. Any-hit rate of the full collection: about 0.55%.
OXTR potentiator = human OXTR potentiators, primary screen, fluorescence, CHO-OTR cells, Fluo-8 calcium; Oxytocin receptor (Homo sapiens), P30559; 0.061% of 320,000 active; activation, % at 3 µM; Fluo-8 calcium fluorescence, potentiator mode; 0% = oxytocin EC15, 100% = EC100;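 active means activation above that plate's cutoff, the mean activation of tested compounds plus 3 SD, cut at about 6.6% in these data, passing the limit was not always enough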;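 further: 100% uses oxytocin at 75 nM as the full agonist control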
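Measured by – Fluo-8 calcium dye fluorescence · Test system – human OTR in CHO cells · Dosing – one concentration, 3.0 µM compound · Controls – EC15 oxytocin alone as 0%, 75 nM oxytocin as 100% · Evaluation – normalized max/min fluorescence ratio, % activation · Timing – 6 min pre-incubation, 100 s read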
TRPML3 agonist = human TRPML3 channel agonists, primary screen, cell-based, HEK293 TRPML3-YFP, Fluo-8 calcium fluorescence, 3 µM; Mucolipin-3 (Homo sapiens), Q8TDD5; 100% = the carbachol control signal; activation, % at 3 µM; 0.29% of 220,000 active;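 active means activation above its plate's cutoff, the mean activation of the plate's test wells plus 3 SD, cut at about 12% in these data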;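 further: 0% = DMSO only wells and 100% = carbachol wells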
Target sequence (Q8TDD5 whole entry, looked up): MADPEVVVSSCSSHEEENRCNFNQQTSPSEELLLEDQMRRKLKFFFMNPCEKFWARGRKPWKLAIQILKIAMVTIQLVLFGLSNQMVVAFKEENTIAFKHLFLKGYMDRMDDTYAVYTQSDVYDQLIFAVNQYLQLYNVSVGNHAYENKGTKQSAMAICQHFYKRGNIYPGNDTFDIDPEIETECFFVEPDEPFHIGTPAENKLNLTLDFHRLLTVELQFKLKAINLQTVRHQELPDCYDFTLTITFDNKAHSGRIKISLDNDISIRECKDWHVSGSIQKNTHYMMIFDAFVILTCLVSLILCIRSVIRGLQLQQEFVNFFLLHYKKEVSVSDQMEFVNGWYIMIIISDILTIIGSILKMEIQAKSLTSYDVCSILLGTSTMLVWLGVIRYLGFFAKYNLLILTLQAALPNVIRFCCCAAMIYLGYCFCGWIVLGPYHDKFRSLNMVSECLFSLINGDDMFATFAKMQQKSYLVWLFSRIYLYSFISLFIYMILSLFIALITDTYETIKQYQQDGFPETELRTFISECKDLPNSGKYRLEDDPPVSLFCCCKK
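Material: TRPML3-YFP stable HEK293 cells | Dosing: One concentration, 3 µM nominal, 0.3% DMSO | Timing: 125 s total fluorescence read per well | Technique: Fluo-8 calcium dye fluorescence, ex 470-495, em 515-575 nm | Measure: Percent activation from peak-to-basal fluorescence ratio, scaled between DMSO and carbachol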
V1aR counter = agonists of human V1a receptor, primary screen, counter-screen for OXTR agonist project, fluorescence, CHO-V1R cells. 0.25% of 320,000 active. AID 2797, 2010. Fluo-8 calcium fluorescence, agonist mode; 0% DMSO, 100% 3 nM vasopressin. activation, % at 3 µM. Vasopressin V1a receptor (Homo sapiens), P37288;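 active means activation above the mean activation of all tested compounds plus 3 SD, per screening run, cut at about 20% in these data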;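 further: signal is peak over basal fluorescence ratio across a 100 second FLIPR read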
TRPN1 ag = zebrafish TRPN1 channel agonists, primary screen, cell-based, HEK293, calcium fluorescence; transient receptor potential cation channel N1 (TRPN1/NompC), Danio rerio; HEK293 zebrafish TRPN1-YFP, Fluo-8 calcium fluorescence; 100% = response to 87 µM carbachol; activation, % at 3 µM; 0.18% of 220,000 active; AID 1424, 2008;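 active means activation above its plate's cutoff, the mean activation of test wells on that plate plus 3 SD, cut at about 19% in these data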;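 further: 0% = DMSO alone and 100% = 87 µM carbachol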
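System: zebrafish TRPN1-YFP in HEK293 cells / Dosing: 3 µM single point / Timing: dye loading 1 h at 37 °C, then 30 min room temperature / Signal: Fluo-8 calcium fluorescence, excitation 470-495 nm, emission 515-575 nm / Read-out basis: percent activation from peak over basal fluorescence ratio, control-normalized / Control set: high carbachol 87 µM, low DMSO alone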
OXTR ag = human OXTR agonists, primary screen, fluorescence, CHO-OTR cells, Fluo-8 calcium. activation, % at 3 µM. Oxytocin receptor (Homo sapiens), P30559. Fluo-8 calcium fluorescence; normalized: DMSO 0%, oxytocin 100%. 0.32% of 320,000 active. AID 2435, 2010;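 active means activation above the mean of all tested compounds plus 3 SD, cutoff set per screening run, cut at about 20% in these data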;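 further: peak over basal fluorescence ratio from a 100 s FLIPR kinetic read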
Numbers without * were called inactive.

`O=C1c2cccc3c(O)ccc(c23)C(=O)N1Cc1ccco1` gave TRPML3 agonist 37.7* and TRPN1 ag 79.2*.
Screening CCOc1ccc(Cl)cc1S(=O)(=O)N1CCCC1 returned OXTR potentiator -4.3, TRPML3 agonist 0.5, V1aR counter -0.5, TRPN1 ag -1.1 and OXTR ag -1.1.
For CCCN1C(=O)c2cccc3c(N4CCCCC4)ccc(c23)C1=O the results were OXTR potentiator -4.1, TRPML3 agonist 6.5, V1aR counter 2.7, TRPN1 ag 22.8* and OXTR ag 5.3.
Screening O=C1c2ccccc2-c2onc3ccc(NCCCn4ccnc4)c1c23 returned OXTR potentiator -11.4, TRPML3 agonist -0.6, V1aR counter 44.8*, TRPN1 ag -1.0 and OXTR ag 82.0*.
For Cc1cc(/C=C2\C(=N)N3N=C(c4ccco4)SC3=NC2=O)c(C)n1Cc1ccccc1 the results were OXTR potentiator -17.2, TRPML3 agonist 0.4, V1aR counter 54.2*, TRPN1 ag 5.6 and OXTR ag 36.1*.
Screening COc1cccc(NC(=O)c2nnn(Cc3ccc(Br)cc3F)c2N)c1 returned OXTR potentiator -11.6, TRPML3 agonist 6.4, V1aR counter 29.0*, TRPN1 ag 13.3 and OXTR ag 27.4*.
CCc1ccc(Nc2n[n+](-c3ccccc3)c(-c3ccc(OCc4ccccc4)cc3)s2)cc1 was read as OXTR potentiator -8.6, V1aR counter -1.1 and OXTR ag -2.1.
For CN(C(=O)c1ccc(NC(=O)Cc2ccc([N+](=O)[O-])cc2)cc1)C1CC1 the results were OXTR potentiator -9.2, V1aR counter 29.8* and OXTR ag 38.4*.
Screening CN(C)c1ccc(/C=C(/C#N)C(=O)NCc2ccccc2)o1 returned OXTR potentiator -11.0, TRPML3 agonist 20.4*, V1aR counter 22.5*, TRPN1 ag 19.9* and OXTR ag 20.1*.
Screening O=C(C1Cc2ccccc2CN1S(=O)(=O)c1ccc(F)cc1)N1CCOCC1 (centres undefined) returned OXTR potentiator -1.1, TRPML3 agonist 6.6, V1aR counter -0.7, TRPN1 ag -0.3 and OXTR ag -1.1.
`CC(C)Cc1ccc(C(C)C(=O)OCC(=O)c2c[nH]c3ccccc23)cc1` (centres undefined) gave OXTR potentiator -7.1, TRPML3 agonist 6.9, V1aR counter 23.0*, TRPN1 ag 17.8 and OXTR ag 27.6*.
Screening Cc1oc(-c2ccccc2Cl)nc1CN(C)C(C)c1ccon1 (centres undefined) returned OXTR potentiator 0.8, TRPML3 agonist -0.6, V1aR counter -1.1, TRPN1 ag -1.0 and OXTR ag -1.6.
CCS(=O)(=O)N1CCC(C(=O)N2CCOCC2)CC1 was read as OXTR potentiator 0.9, TRPML3 agonist 0.5, V1aR counter 0.7, TRPN1 ag 1.5 and OXTR ag -0.1.
`CCOc1ccccc1CSc1nc2ccccc2[nH]1` gave OXTR potentiator -6.6, TRPML3 agonist -0.1, V1aR counter -0.4, TRPN1 ag -3.3 and OXTR ag -2.9.
`Cc1ccc(S(=O)(=O)N2CCC(=O)N(C(COCc3ccccc3)C(C)C)CC2)cc1` (centres undefined) gave OXTR potentiator -5.3, TRPML3 agonist 1.2, V1aR counter -0.9, TRPN1 ag 0.8 and OXTR ag -2.2.
For COc1ccc(/C=C(\C#N)C(=O)OCC(=O)NC(C)c2ccccc2)cc1 (centres undefined) the results were OXTR potentiator -3.2, TRPML3 agonist -0.3, V1aR counter 1.2, TRPN1 ag 1.6 and OXTR ag 0.4.
COc1cc2nc(/C=C/c3ccc(N(C)C)cc3)sc2cc1SC was read as OXTR potentiator -11.3, TRPML3 agonist 7.1, V1aR counter 17.3, TRPN1 ag 8.0 and OXTR ag 20.9*.
CN(C)S(=O)(=O)NC(=O)C1=C(N2CCCC2)COC1=O was read as OXTR potentiator -1.8, V1aR counter 1.0 and OXTR ag 1.4.
COc1cc(C(=O)NNC(=S)NC(=O)c2ccc3c(c2)OCO3)cc(OC)c1OC was read as OXTR potentiator -4.9, TRPML3 agonist 0.1, V1aR counter 0.2, TRPN1 ag 0.2 and OXTR ag 7.8.
O=C1c2ccccc2C(=O)N1c1ccc(Cl)cc1 was read as OXTR potentiator -8.9, TRPML3 agonist 0.2, V1aR counter -0.3, TRPN1 ag -1.8 and OXTR ag -2.4.
`CCOC(=O)NC(NCc1ccccc1Cl)(C(F)(F)F)C(F)(F)F` gave OXTR potentiator -15.8, TRPML3 agonist 0.9, V1aR counter -1.1, TRPN1 ag -0.1 and OXTR ag -3.0.
Screening COc1cc(/C=C/C(=O)OC(C)C(=O)Nc2c(C)n(C)n(-c3ccccc3)c2=O)ccc1O (centres undefined) returned OXTR potentiator -8.0, V1aR counter 0.4 and OXTR ag -0.4.
For N#CC(C#N)=C(Nc1ccc(F)cc1)SCc1cccc(Br)c1 the results were OXTR potentiator -10.4, TRPML3 agonist 20.8*, V1aR counter 5.7, TRPN1 ag 25.2* and OXTR ag 15.8.
COc1ccc(/C(C)=N/NC(=O)c2nc(C)cc(C)n2)cc1 was read as OXTR potentiator -7.5, TRPML3 agonist 1.0, V1aR counter 1.8, TRPN1 ag -1.0 and OXTR ag -0.5.
For COCC(=O)Oc1c(S(=O)(=O)c2ccccc2)c(C)nn1C(C)(C)C the results were OXTR potentiator -1.2, V1aR counter 0.7 and OXTR ag 0.9.
`CCC(Oc1cc(Cl)ccc1Cl)C(=O)NNC(=O)CCC(=O)O` (centres undefined) gave OXTR potentiator 10.9, TRPML3 agonist 0.8, V1aR counter 0.6, TRPN1 ag 0.2 and OXTR ag 1.2.
Cc1[nH]c(=O)[nH]c(=O)c1/C=N/NC(=O)[C@@H](NC(=O)OC(C)(C)C)C(C)C was read as OXTR potentiator -2.5, TRPML3 agonist 0.6, V1aR counter -0.2, TRPN1 ag 1.2 and OXTR ag 0.3.
Screening COc1ccc(C(=O)/C=C/c2ccc(N(C)C)cc2)c(OC)c1 returned OXTR potentiator -23.2, TRPML3 agonist 20.0*, V1aR counter 153.8*, TRPN1 ag 43.9* and OXTR ag 135.2*.
Screening Cc1cc(/C=C2\C(=N)N3N=C(C(C)C)SC3=NC2=O)c(C)n1Cc1ccccc1 returned OXTR potentiator -22.0, TRPML3 agonist 2.8, V1aR counter 43.9*, TRPN1 ag 9.6 and OXTR ag 47.7*.
Cc1ccc(C)c(Cn2nnc(C(=O)Nc3ccc4c(c3)OCCO4)c2N)c1 was read as OXTR potentiator -20.8, V1aR counter 29.4* and OXTR ag 39.2*.

Screens from PubChem BioAssay.
